# Calls of active or inactive are those of the source. The rule behind the calls is not given here.
# System: SK-MEL
# Assay: Cytotoxicity against human SK-MEL cells up to 25 ug/ml after 48 hrs by neutral red assay relative to control
# Type: cell-based
# Details: not given
# Procedure, shortened: (§1)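 Cells grown in RPMI-1640 with 10% bovine calf serum and amikacin at 37 °C, 5% CO2. Seeded at 25,000 cells/well and grown 24 h, then exposed 48 h to samples diluted in serum-free medium. Viability by Neutral Red; % decrease vs vehicle; IC50 from dose curves. Triplicate runs, mean reported; doxorubicin as positive control.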
row,SMILES,Activity
1,O=c1sc2ccccc2n1CCCN1CCN(CCCn2c(=O)sc3ccccc32)CC1,Non-toxic
2,O=c1sc2ccccc2n1CCCN1CCN(CCn2c(=O)sc3ccccc32)CC1,Non-toxic

# System: not listed separately
# Assay: Cytotoxicity against pig LLC-PK11 cells after 48 hrs by neutral red assay relative to control
# Type: cell-based
# Details: Sus scrofa, LLC-PK11, 48 h
# Procedure, shortened: (§2)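 Cells grown in RPMI-1640 with 10% bovine calf serum and amikacin at 37°C, 5% CO₂. Seeded 25,000 cells/well, grown 24 h, then exposed to compounds diluted in serum-free medium for 48 h. Viability by Neutral Red uptake, % decrease versus vehicle control. IC50 from dose curves, triplicate means. Doxorubicin positive control.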
row,SMILES,IC50
1,c1ccc2oc(SCCCCN3CCN(CCCCSc4nc5ccccc5o4)CC3)nc2c1,23500 nM
2,O=c1sc2ccccc2n1CCCN1CCN(CCCn2c(=O)sc3ccccc32)CC1,23500 nM
3,COc1cccc2c1C(=O)c1c(O)c3c(c(O)c1C2=O)C[C@@](O)(C(=O)CO)C[C@@H]3O[C@H]1C[C@H](N)[C@H](O)[C@H](C)O1 [DOXORUBICIN],790 nM
4,O=c1sc2ccccc2n1CCCN1CCN(CCn2c(=O)sc3ccccc32)CC1,24100 nM

# System: SW1353
# Assay: Antiinflammatory activity in human SW1353 cells assessed as inhibition of PMA-induced NF-kappaB activity up to 25 ug/ml incubated for 30 mins prior to PMA challenge measured after 8 hrs by luciferase reporter gene assay
# Type: cell-based
# Details: not given
# Procedure, shortened: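 SW1353 chondrosarcoma cells grown in DMEM/F12 with 10% FBS at 37 °C, 5% CO2. Cells electroporated with an NF-κB luciferase plasmid (50 μg/mL, 160 V, one 70-ms pulse) and plated at 1.25 × 10⁵ cells/well. After 24 h, compound was added 30 min before PMA (70 ng/mL), then 8 h incubation. Luciferase read-out as % inhibition vs vehicle; IC50 from dose curves. Sp-1 served as a counter-screen.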
row,SMILES,inhibition
1,O=c1sc2ccccc2n1CCCN1CCN(CCCn2c(=O)sc3ccccc32)CC1,inactive
2,O=c1sc2ccccc2n1CCCN1CCN(CCn2c(=O)sc3ccccc32)CC1,inactive

# System: Vero
# Assay: Cytotoxicity against African green monkey Vero cells after 48 hrs by neutral red assay relative to control
# Type: cell-based
# Details: chlorocebus sabaeus
# Procedure, shortened: as §2
row,SMILES,IC50
1,COc1cccc2c1C(=O)c1c(O)c3c(c(O)c1C2=O)C[C@@](O)(C(=O)CO)C[C@@H]3O[C@H]1C[C@H](N)[C@H](O)[C@H](C)O1 [DOXORUBICIN],920 nM

# System: SK-OV-3
# Assay: Cytotoxicity against human SKOV3 cells after 48 hrs by neutral red assay relative to control
# Type: cell-based
# Details: SK-OV-3, 48 h
# Procedure, shortened: as §2
row,SMILES,IC50
1,COc1cccc2c1C(=O)c1c(O)c3c(c(O)c1C2=O)C[C@@](O)(C(=O)CO)C[C@@H]3O[C@H]1C[C@H](N)[C@H](O)[C@H](C)O1 [DOXORUBICIN],200 nM

# System: Vero
# Assay: Cytotoxicity against African green monkey Vero cells up to 25 ug/ml after 48 hrs by neutral red assay relative to control
# Type: cell-based
# Details: chlorocebus sabaeus
# Procedure, shortened: as §1
row,SMILES,Activity
1,c1ccc2oc(SCCCCN3CCN(CCCCSc4nc5ccccc5o4)CC3)nc2c1,Non-toxic
2,O=c1sc2ccccc2n1CCCN1CCN(CCCn2c(=O)sc3ccccc32)CC1,Non-toxic
3,O=c1sc2ccccc2n1CCCN1CCN(CCn2c(=O)sc3ccccc32)CC1,Non-toxic

# Target: T1, Nitric oxide synthase, inducible (Mus musculus) (UniProt P29477)
# T1 sequence (whole entry): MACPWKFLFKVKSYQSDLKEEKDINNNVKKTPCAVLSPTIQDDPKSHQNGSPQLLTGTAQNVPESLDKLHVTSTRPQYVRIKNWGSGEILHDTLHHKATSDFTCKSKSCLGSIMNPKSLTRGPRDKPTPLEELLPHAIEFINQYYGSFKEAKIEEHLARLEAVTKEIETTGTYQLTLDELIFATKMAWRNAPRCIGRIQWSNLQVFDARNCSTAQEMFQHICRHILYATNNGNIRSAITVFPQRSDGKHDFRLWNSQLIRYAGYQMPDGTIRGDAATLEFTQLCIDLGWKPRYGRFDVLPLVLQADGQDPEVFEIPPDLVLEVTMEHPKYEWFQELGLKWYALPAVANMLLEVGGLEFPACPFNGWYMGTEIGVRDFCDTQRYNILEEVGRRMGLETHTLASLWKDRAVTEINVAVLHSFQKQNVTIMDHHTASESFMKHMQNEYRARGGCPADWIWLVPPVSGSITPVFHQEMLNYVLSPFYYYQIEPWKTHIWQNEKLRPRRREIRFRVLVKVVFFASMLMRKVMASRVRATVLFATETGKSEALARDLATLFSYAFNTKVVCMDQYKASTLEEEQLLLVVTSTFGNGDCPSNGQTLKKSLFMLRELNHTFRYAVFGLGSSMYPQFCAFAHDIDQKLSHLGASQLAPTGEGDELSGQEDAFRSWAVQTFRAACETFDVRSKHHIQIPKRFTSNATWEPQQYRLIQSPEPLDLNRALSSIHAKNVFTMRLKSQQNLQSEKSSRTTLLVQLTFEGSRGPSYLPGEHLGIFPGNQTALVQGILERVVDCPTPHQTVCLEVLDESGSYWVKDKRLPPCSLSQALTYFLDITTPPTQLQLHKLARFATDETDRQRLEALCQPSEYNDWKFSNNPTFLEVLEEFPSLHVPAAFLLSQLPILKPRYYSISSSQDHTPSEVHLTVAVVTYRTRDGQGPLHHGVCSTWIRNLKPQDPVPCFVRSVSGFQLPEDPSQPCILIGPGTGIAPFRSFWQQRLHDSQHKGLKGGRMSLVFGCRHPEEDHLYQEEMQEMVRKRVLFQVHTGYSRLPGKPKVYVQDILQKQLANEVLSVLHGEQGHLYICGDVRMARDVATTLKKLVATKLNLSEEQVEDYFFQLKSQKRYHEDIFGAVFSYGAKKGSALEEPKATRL
# Assay: Antiinflammatory activity in mouse RAW264.7 cells assessed as inhibition of LPS-induced iNOS activity up to 25 ug/ml incubated for 30 mins prior to LPS challenge measured after 24 hrs by Griess assay
# Type: cell-based
# Details: not given
# Procedure, shortened: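 RAW264.7 macrophages seeded at 50,000 cells/well and grown 24 h to ≥75% confluency. Compounds in serum-free medium added 30 min before LPS (5 μg/mL), then 24 h incubation. Nitrite in the supernatant measured with Griess reagent.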
row,SMILES,inhibition
1,O=c1sc2ccccc2n1CCCN1CCN(CCn2c(=O)sc3ccccc32)CC1,inactive

# System: BT-549
# Assay: Cytotoxicity against human BT549 cells up to 25 ug/ml after 48 hrs by neutral red assay relative to control
# Type: cell-based
# Details: bt-549, 48 h
# Procedure, shortened: as §1
row,SMILES,Activity
1,O=c1sc2ccccc2n1CCCN1CCN(CCCn2c(=O)sc3ccccc32)CC1,Non-toxic
2,O=c1sc2ccccc2n1CCCN1CCN(CCn2c(=O)sc3ccccc32)CC1,Non-toxic

# System: KB
# Assay: Cytotoxicity against human KB cells after 48 hrs by neutral red assay relative to control
# Type: cell-based
# Details: not given
# Procedure, shortened: as §2
row,SMILES,IC50
1,c1ccc2oc(SCCCCN3CCN(CCCCSc4nc5ccccc5o4)CC3)nc2c1,25000 nM
2,COc1cccc2c1C(=O)c1c(O)c3c(c(O)c1C2=O)C[C@@](O)(C(=O)CO)C[C@@H]3O[C@H]1C[C@H](N)[C@H](O)[C@H](C)O1 [DOXORUBICIN],220 nM

# System: BT-549
# Assay: Cytotoxicity against human BT549 cells after 48 hrs by neutral red assay relative to control
# Type: cell-based
# Details: BT-549, 48 h
# Procedure, shortened: as §2
row,SMILES,IC50
1,c1ccc2oc(SCCCCN3CCN(CCCCSc4nc5ccccc5o4)CC3)nc2c1,22500 nM
2,COc1cccc2c1C(=O)c1c(O)c3c(c(O)c1C2=O)C[C@@](O)(C(=O)CO)C[C@@H]3O[C@H]1C[C@H](N)[C@H](O)[C@H](C)O1 [DOXORUBICIN],170 nM

# System: not listed separately
# Assay: Antiinflammatory activity in human SW1353 cells assessed as inhibition of PMA-induced NF-kappaB activity incubated for 30 mins prior to PMA challenge measured after 8 hrs by luciferase reporter gene assay
# Type: cell-based
# Details: not given
# Procedure, shortened: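 SW1353 cells in DMEM/F12 with 10% FBS, electroporated with NF-κB luciferase plasmid (160 V, one 70-ms pulse), plated at 1.25 × 10⁵ cells/well. After 24 h, graded compound concentrations added 30 min before PMA 70 ng/mL, then 8 h incubation. Luciferase read-out, % inhibition versus vehicle, IC50 from dose curves. Sp-1 reporter served as nonspecific control.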
row,SMILES,IC50
1,c1ccc2oc(SCCCCN3CCN(CCCCSc4nc5ccccc5o4)CC3)nc2c1,1400 nM

# System: SK-OV-3
# Assay: Cytotoxicity against human SKOV3 cells up to 25 ug/ml after 48 hrs by neutral red assay relative to control
# Type: cell-based
# Details: sk-ov-3, 48 h
# Procedure, shortened: as §1
row,SMILES,Activity
1,c1ccc2oc(SCCCCN3CCN(CCCCSc4nc5ccccc5o4)CC3)nc2c1,Non-toxic
2,O=c1sc2ccccc2n1CCCN1CCN(CCCn2c(=O)sc3ccccc32)CC1,Non-toxic
3,O=c1sc2ccccc2n1CCCN1CCN(CCn2c(=O)sc3ccccc32)CC1,Non-toxic

# System: SK-MEL
# Assay: Cytotoxicity against human SK-MEL cells after 48 hrs by neutral red assay relative to control
# Type: cell-based
# Details: not given
# Procedure, shortened: as §2
row,SMILES,IC50
1,c1ccc2oc(SCCCCN3CCN(CCCCSc4nc5ccccc5o4)CC3)nc2c1,25000 nM
2,COc1cccc2c1C(=O)c1c(O)c3c(c(O)c1C2=O)C[C@@](O)(C(=O)CO)C[C@@H]3O[C@H]1C[C@H](N)[C@H](O)[C@H](C)O1 [DOXORUBICIN],140 nM

# System: KB
# Assay: Cytotoxicity against human KB cells up to 25 ug/ml after 48 hrs by neutral red assay relative to control
# Type: cell-based
# Details: not given
# Procedure, shortened: as §1
row,SMILES,Activity
1,O=c1sc2ccccc2n1CCCN1CCN(CCCn2c(=O)sc3ccccc32)CC1,Non-toxic
2,O=c1sc2ccccc2n1CCCN1CCN(CCn2c(=O)sc3ccccc32)CC1,Non-toxic

# Reference: ChEMBL document CHEMBL3596194, “Design, synthesis and biological evaluation of bivalent benzoxazolone and benzothiazolone ligands as potential anti-inflammatory/analgesic agents” (Bioorg Med Chem, 2015)
